According to ChEMBL document CHEMBL1127592, “Synthesis and SAR studies of novel triazolopyrimidine derivatives as potent, orally active angiotensin II receptor antagonists” (J Med Chem, 1994):

Assays:
Rattus norvegicus [1] = experiment: Change in systolic arterial blood pressure in renal artery ligated hypertensive rats, orally dosed at 10 mg/kg; format: functional; details: route oral
Outline: (§1)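 Conscious male CD Sprague-Dawley rats (250-270 g) with left renal artery ligated several days earlier under ketamine. Single oral gavage, 3-8 rats/group. Systolic pressure by indirect tail-cuff sphygmomanometry before and 3 h post-dose; change reported as SAP decrease at 3 h, mean ± SEM.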

[2] = target: T1, Type-1 angiotensin II receptor B (Rattus norvegicus, UniProt P29089); experiment: Displacement of [125I]-Sar1-Ile8-A II from rat adrenal Angiotensin-1 (AT-1) receptor
T1 sequence (P29089 whole entry): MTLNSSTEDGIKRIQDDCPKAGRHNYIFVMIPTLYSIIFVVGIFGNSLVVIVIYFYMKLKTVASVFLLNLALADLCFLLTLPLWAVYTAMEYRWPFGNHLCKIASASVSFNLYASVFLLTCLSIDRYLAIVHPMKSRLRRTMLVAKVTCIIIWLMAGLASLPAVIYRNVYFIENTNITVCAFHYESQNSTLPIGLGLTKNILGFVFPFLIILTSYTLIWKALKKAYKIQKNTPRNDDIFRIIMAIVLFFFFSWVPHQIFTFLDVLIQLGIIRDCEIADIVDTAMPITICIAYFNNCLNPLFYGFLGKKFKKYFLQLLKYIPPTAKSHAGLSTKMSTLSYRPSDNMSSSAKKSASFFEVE

Rattus norvegicus [3] = experiment: Change in mean arterial blood pressure in renal artery ligated hypertensive rats, orally dosed at 1 mg/kg; format: functional; details: route oral
Outline: (§2)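 Male CD Sprague-Dawley rats (250-270 g), left renal artery ligated under ketamine (100 mg/kg ip); catheterized for direct recording 2-3 days before test. Single oral gavage, 3-7 rats/group. MAP recorded before and for 16 h after dosing; value is maximal MAP decrease, mean ± SEM; decrease under 15 mmHg counted as no effect.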

Rattus norvegicus [4] = experiment: Compound at a dose of 1 mg/kg was administered orally and evaluated for change in mean arterial blood pressure in renal artery ligated hypertensive rats; format: functional; details: route oral; outline: as §2
[5] = target: T2, Type-2 angiotensin II receptor (Rattus norvegicus, UniProt P35351); experiment: In vitro binding affinity against angiotensin-2 (AT-2) receptor in rat adrenal
T2 sequence (P35351 whole entry): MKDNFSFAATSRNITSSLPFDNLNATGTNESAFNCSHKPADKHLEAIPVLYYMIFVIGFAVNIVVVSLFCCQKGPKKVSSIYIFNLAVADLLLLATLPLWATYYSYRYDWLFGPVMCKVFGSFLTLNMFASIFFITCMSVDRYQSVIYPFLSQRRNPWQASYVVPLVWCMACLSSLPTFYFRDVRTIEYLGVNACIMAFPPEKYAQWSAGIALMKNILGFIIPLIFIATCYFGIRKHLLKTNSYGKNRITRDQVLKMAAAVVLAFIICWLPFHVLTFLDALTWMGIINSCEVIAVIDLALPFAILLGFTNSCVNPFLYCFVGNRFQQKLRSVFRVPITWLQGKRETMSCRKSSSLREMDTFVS
Outline: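 Rat adrenal membranes (25-40 μg protein) in Tris-HCl 50 mM, MgCl2 5 mM, 0.25% BSA, pH 7.2, with 0.2 nM [125I]Sar1-Ile8-AII and drug at 10^-9 to 10^-4 M, 60 min, 25 °C. 20 mM DTT included or omitted to separate AT1 and AT2 binding. Nonspecific binding with 1 μM AII; filtration. IC50 by log-logit, Ki by LIGAND; one experiment in triplicate.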

Rattus norvegicus [6] = experiment: Compound at a dose of 10 mg/kg was administered orally and evaluated for change in systolic arterial blood pressure in renal artery ligated hypertensive rats; format: functional; details: route oral; outline: as §1

| Compound | Change in blood pressure (Rattus norvegicus [1]) [mmHg] | Ki [2] [nM] | Change in blood pressure (Rattus norvegicus [3]) [mmHg] | Change in blood pressure (Rattus norvegicus [4]) [mmHg] | Ki [5] [nM] | Change in blood pressure (Rattus norvegicus [6]) [mmHg] |
| --- | --- | --- | --- | --- | --- | --- |
| CCCc1nc(CCC)n2nc(O)nc2c1Cc1ccc(-c2ccccc2-c2nn[nH]n2)cc1 | -72.6 | 659 | -22.2 | – | – | – |
| CCCc1nc(C)n2ncnc2c1Cc1ccc(-c2ccccc2-c2nn[nH]n2)cc1 | -89.7 | 12 | -20.1 | – | – | – |
| CCCc1nc(C)n2nc(COC)nc2c1Cc1ccc(-c2ccccc2-c2nn[nH]n2)cc1 | -73.1 | 15 | -13.2 | – | – | – |
| CCCc1ncn2ncnc2c1Cc1ccc(-c2ccccc2-c2nn[nH]n2)cc1 | -20 | 50 | – | – | – | – |
| CCCc1nc(C)n2cnnc2c1Cc1ccc(-c2ccccc2-c2nn[nH]n2)cc1 | -77.2 | 10 | -24.2 | – | – | – |
| CCCc1nc(COC)n2nc(O)nc2c1Cc1ccc(-c2ccccc2-c2nn[nH]n2)cc1 | -88.7 | 92 | -18.5 | – | – | – |
| CCCc1nc(C)n2[nH]c(=O)nc2c1Cc1ccc(-c2ccccc2-c2nnn[nH]2)cc1 | – | 24 | – | -39.6 | 79200 | -92.2 |
| CCCc1nc(C)n2c(=O)n(CC(=O)OCC)nc2c1Cc1ccc(-c2ccccc2-c2nn[nH]n2)cc1 | -71.7 | 12 | -21.6 | – | – | – |
| CCCc1nc(C)n2c(O)nnc2c1Cc1ccc(-c2ccccc2-c2nn[nH]n2)cc1 | -87.5 | 10 | -44.6 | – | – | – |
| CCCc1nc(C)n2nc(C(=O)O)nc2c1Cc1ccc(-c2ccccc2-c2nn[nH]n2)cc1 | -36.4 | 35 | -13.4 | – | – | – |
| CCCc1ncn2nc(O)nc2c1Cc1ccc(-c2ccccc2-c2nn[nH]n2)cc1 | -38.3 | 46 | -17.9 | – | – | – |
| CCCc1nc(SC)n2c(O)nnc2c1Cc1ccc(-c2ccccc2-c2nn[nH]n2)cc1 | -15.6 | – | – | – | – | – |
| CCCc1nc(C)n2nc(S)nc2c1Cc1ccc(-c2ccccc2-c2nn[nH]n2)cc1 | -57.8 | 10 | -19.7 | – | – | – |
| Cc1nc(C2CC2)c(Cc2ccc(-c3ccccc3-c3nn[nH]n3)cc2)c2nc(O)nn12 | -51.1 | 82 | -12.3 | – | – | – |
| CCCc1nc(CO)n2nc(C)nc2c1Cc1ccc(-c2ccccc2-c2nn[nH]n2)cc1 | -21.4 | 27 | – | – | – | – |
| CCCc1nc(C)n2nc(S(=O)(=O)NC)nc2c1Cc1ccc(-c2ccccc2-c2nn[nH]n2)cc1 | -37.2 | 139 | -14.1 | – | – | – |
| CCCc1nc(C)n2c(=O)n(C)nc2c1Cc1ccc(-c2ccccc2-c2nn[nH]n2)cc1 | -48.8 | 53 | -25.1 | – | – | – |
| CCCCc1nc(C)n2nc(O)nc2c1Cc1ccc(-c2ccccc2C(=O)O)cc1 | -23.5 | 622 | – | – | – | – |
| CCc1nc(C)n2nc(O)nc2c1Cc1ccc(-c2ccccc2-c2nn[nH]n2)cc1 | -72.8 | 35 | -20.1 | – | – | – |
| CCCc1nc(C)n2nc(SC)nc2c1Cc1ccc(-c2ccccc2-c2nn[nH]n2)cc1 | -32.2 | 174 | -11.8 | – | – | – |
| CCCc1nc(C)n2nc(OC)nc2c1Cc1ccc(-c2ccccc2-c2nn[nH]n2)cc1 | -26.2 | 27 | – | – | – | – |
| CCCc1nc(CO)n2nc(O)nc2c1Cc1ccc(-c2ccccc2-c2nn[nH]n2)cc1 | -40.6 | 10 | -21.5 | – | – | – |

| Compound | Change in blood pressure (Rattus norvegicus [1]) [mmHg] | Ki [2] [nM] | Change in blood pressure (Rattus norvegicus [3]) [mmHg] | Change in blood pressure (Rattus norvegicus [4]) [mmHg] | Ki [5] [nM] | Change in blood pressure (Rattus norvegicus [6]) [mmHg] |
| --- | --- | --- | --- | --- | --- | --- |
| CCCc1nc(C)n2nc(S(=O)(=O)N(C)C)nc2c1Cc1ccc(-c2ccccc2-c2nn[nH]n2)cc1 | -7.2 | 185 | – | – | – | – |
| CCCc1nc(C)n2nc(NC)nc2c1Cc1ccc(-c2ccccc2-c2nn[nH]n2)cc1 | -65.3 | 5 | -23.6 | – | – | – |
| CCCc1nc(C)n2nc(N)nc2c1Cc1ccc(-c2ccccc2-c2nn[nH]n2)cc1 | -77.2 | 1 | -33.4 | – | – | – |
| CCCc1nc(C)n2nc(CC)nc2c1Cc1ccc(-c2ccccc2-c2nn[nH]n2)cc1 | -69 | 8 | -8.9 | – | – | – |
| CCCc1nc(CC)n2nc(O)nc2c1Cc1ccc(-c2ccccc2-c2nn[nH]n2)cc1 | -75.8 | 225 | -46.5 | – | – | – |
| CCCc1nc(C)n2nc(C(F)(F)F)nc2c1Cc1ccc(-c2ccccc2-c2nn[nH]n2)cc1 | -11.8 | 147 | – | – | – | – |
| CCCc1nc(COC)n2nc(C)nc2c1Cc1ccc(-c2ccccc2-c2nn[nH]n2)cc1 | -44.4 | 111 | -21.8 | – | – | – |
| CCCCc1nc(C)n2c(S)nnc2c1Cc1ccc(-c2ccccc2-c2nn[nH]n2)cc1 | -86.3 | 106 | -24.3 | – | – | – |
| CCCc1nc(C)n2nc(C)nc2c1Cc1ccc(-c2ccccc2-c2nn[nH]n2)cc1 | -71.8 | 32 | -17.9 | – | – | – |
| CCCc1nc(C)n2nc(S(N)(=O)=O)nc2c1Cc1ccc(-c2ccccc2-c2nn[nH]n2)cc1 | -61.3 | 11 | -14.5 | – | – | – |
| CCCc1nc(C)n2nc(SCC(=O)OCC)nc2c1Cc1ccc(-c2ccccc2-c2nn[nH]n2)cc1 | -26.4 | 99 | – | – | – | – |
| CCCc1nc(C)n2c(O)nnc2c1Cc1ccc(NC(=O)c2ccccc2S(=O)(=O)O)cc1 | -18.3 | 41 | – | – | – | – |
| CCCCc1nc(C)n2nc(O)nc2c1Cc1ccc(-c2ccccc2-c2nn[nH]n2)cc1 | -91.5 | 30 | -22.1 | – | – | – |
| CCCc1nc(C)n2c(S)nnc2c1Cc1ccc(-c2ccccc2-c2nn[nH]n2)cc1 | -90.2 | 127 | -22.4 | – | – | – |
| CCCc1nc(C)n2nc(CC(=O)OCC)nc2c1Cc1ccc(-c2ccccc2-c2nn[nH]n2)cc1 | -84 | 9 | -18.1 | – | – | – |
| CCCc1nc(C)n2c(=O)n(CCO)nc2c1Cc1ccc(-c2ccccc2-c2nn[nH]n2)cc1 | -67.9 | 6 | -25.6 | – | – | – |
| CCCc1nc(C)n2nc(C(=O)OCC)nc2c1Cc1ccc(-c2ccccc2-c2nn[nH]n2)cc1 | -76.7 | 23 | -14.9 | – | – | – |
| CCCc1nc(C)n2nc(CO)nc2c1Cc1ccc(-c2ccccc2-c2nn[nH]n2)cc1 | -62.5 | 5 | -25.4 | – | – | – |
| CCCc1nc(C)n2nc(-c3ccccc3)nc2c1Cc1ccc(-c2ccccc2-c2nn[nH]n2)cc1 | -48.2 | 175 | -13.3 | – | – | – |
| CCCc1nc(C)n2nc(NCC(=O)OCC)nc2c1Cc1ccc(-c2ccccc2-c2nn[nH]n2)cc1 | -73.6 | 32 | -5.7 | – | – | – |
| CCCCc1nc(Cl)c(CO)n1Cc1ccc(-c2ccccc2-c2nnn[nH]2)cc1 [LOSARTAN] | -104.2 | – | -32.9 | – | – | – |
